Consider one compound from article PMC5741288 (Pain Reports, 2016).

This assay relates to dermal blood flow (flare). Briefly: Topical capsaicin alone, flare response in anesthetized rats. The format is in vivo, Sprague Dawley rats. In short, it runs like this:
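Isoflurane-anaesthetised rats had clipped lower abdominal skin and an O-ring placed by a preliminary Doppler image. Capsaicin (0.1–3 mg) or vehicle (30% ethanol, Tween, sterile water) was pipetted into the ring. Dermal blood flow was scanned by laser Doppler imager every 15 min for 120 min. Change from baseline flux was computed every 15 min.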

The structures appear in SMILES notation.

`COc1cc(CNC(=O)CCCC/C=C/C(C)C)ccc1O` [Capsaicin]: the Flare response result is given as “did not produce any increase in flare” (0.1 mg topical); “transient increase in flare” (0.3 mg topical, peaked 30 minutes after application); “greatest amount of flare” (1 mg topical, larger concentrations did not increase flare further).
